From PubChem BioAssay
MITF act: activators of MITF-driven TRPM1 promoter reporter, primary screen, cell-based, SK-MEL-5, luciferase, single point. 0.75% of 300,000 active. activation, % at 12.5 µM. SK-MEL-5 TRPM1-promoter luciferase, 24 h; % of positive control, neutral wells = 0;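 active = mean activation of at least 80% with every replicate also reaching 80%; inconclusive = mean reaches 80% but some replicate falls short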
esBAF inh: Bmi1 luciferase reporter increase in mESCs, primary screen, esBAF inhibitor project, mouse ES cells, Bmi1 luciferase knock-in, single point; 24 h; 100% = twice the neutral-well signal; reporter increase, % at 12.5 µM; 2% of 350,000 active; AID 602393, 2012; in the data active = activation above about 40%; inconclusive = no clear call, values can overlap the other calls;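 note: a rise in the Bmi1 reporter signal indicates esBAF inhibition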
Wnt bcat act: Wnt/beta-catenin pathway activators, primary screen, cell-based, plate reader, single point | Wnt/beta-catenin reporter cell assay, activator | activation, % at 9.35 µM | 1.2% of 300,000 active | AID 743398, 2014; in the data active = activation above about 30%, passing the limit was not always enough; inconclusive = no clear call, values can overlap the other calls
ERAP1 HTS inh: human ERAP1 aminopeptidase inhibitors, primary screen, biochemical, single point, plate reader; recombinant ERAP1, Leu-AMC fluorescence, 60 min; inhibition, % at 10.7 µM; Endoplasmic reticulum aminopeptidase 1 (Homo sapiens), Q9NZ08; 0.15% of 340,000 active;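 active = mean replicate inhibition of at least 30%, or all replicates individually reaching that 30% level; inactive = mean below 30% and not every replicate reaching it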
Target sequence (Q9NZ08 whole entry, looked up): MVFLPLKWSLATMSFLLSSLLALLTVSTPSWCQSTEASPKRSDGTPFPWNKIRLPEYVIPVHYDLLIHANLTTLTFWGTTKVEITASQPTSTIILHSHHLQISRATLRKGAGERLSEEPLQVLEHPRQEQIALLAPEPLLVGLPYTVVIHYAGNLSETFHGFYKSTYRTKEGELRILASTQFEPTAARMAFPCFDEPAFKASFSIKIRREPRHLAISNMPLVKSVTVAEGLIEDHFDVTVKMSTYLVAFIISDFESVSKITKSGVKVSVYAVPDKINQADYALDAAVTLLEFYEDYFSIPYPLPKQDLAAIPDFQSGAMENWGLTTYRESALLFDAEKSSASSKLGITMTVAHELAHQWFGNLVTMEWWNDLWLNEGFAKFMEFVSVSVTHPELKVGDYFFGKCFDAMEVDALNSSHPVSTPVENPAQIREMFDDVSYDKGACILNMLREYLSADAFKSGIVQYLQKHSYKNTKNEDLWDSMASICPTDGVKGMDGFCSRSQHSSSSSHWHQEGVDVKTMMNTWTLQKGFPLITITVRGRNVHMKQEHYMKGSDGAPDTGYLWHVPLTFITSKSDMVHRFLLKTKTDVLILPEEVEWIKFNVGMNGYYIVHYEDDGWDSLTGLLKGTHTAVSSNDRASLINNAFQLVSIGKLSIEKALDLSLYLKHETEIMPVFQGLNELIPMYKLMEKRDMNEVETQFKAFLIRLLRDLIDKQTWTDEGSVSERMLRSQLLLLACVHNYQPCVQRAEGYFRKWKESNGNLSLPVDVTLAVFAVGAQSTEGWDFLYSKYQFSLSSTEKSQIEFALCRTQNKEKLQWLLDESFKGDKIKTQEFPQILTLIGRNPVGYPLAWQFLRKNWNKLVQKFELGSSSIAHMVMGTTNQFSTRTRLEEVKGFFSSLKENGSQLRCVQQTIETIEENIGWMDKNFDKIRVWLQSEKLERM
Cneo AK release: Cryptococcus neoformans cell lysis inducers, primary screen, AK release luminescence, single concentration; C. neoformans lysis, adenylate kinase release luminescence, 4 h; normalised: neutral wells 0, clomiphene wells 100; 0.2% of 360,000 active; lysis activity, % at 15 µM;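 active = mean lysis activity across replicates of at least 80%, whatever share of replicates individually reach that level; inactive = mean lysis activity below 80%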
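Signal: Adenylate kinase release luminescence | Assay system: Log-phase Cryptococcus neoformans yeast cells | Input: Cells at 5 × 10^6 per mL | Buffer or medium: Fresh YPD growth medium | Compound: Single dose | Schedule: Static 4 h at 37 °C with compound, 1 h detection | Controls: Clomiphene | Read-out: Luminescence rise reflecting yeast cell lysis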
HIV Env fusion: inhibitors of HIV-1 Env-driven cell-cell fusion, primary screen, HeLa-JRFL effector, CEM21 target cells, luciferase; inhibition, % at 12.3 µM; 1.1% of 360,000 active; AID 651610, 2012;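 active = mean replicate inhibition score of at least 50 and every replicate individually at or above 50; inconclusive = only one of the two criteria met; inactive = mean below 50 and not all replicates reaching 50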
Each line names hits and unclear results; the compound was inactive in the other large screens; [ ] = another dose, or the depositor's remark. In the library only some 3.5% were active in any assay of this set; here they are far more common.

Cc1ccc(-c2noc(-c3ccccc3F)n2)cc1	Wnt bcat act 57 (no result: Cneo AK release)
COCC(=O)Nc1ccc2c(c1)C(=O)N(C)C[C@@H](OC)[C@H](C)CN(Cc1ccccc1OC)[C@H](C)CO2	none (no result: MITF act, Wnt bcat act, HIV Env fusion)
O=C1N(c2ccccc2)C[C@@H]2C[C@@H](c3cc4ccccc4o3)N3CCC[C@@]123	HIV Env fusion 76.0 (no result: esBAF inh, Cneo AK release)
COc1ccc(-c2ccc3oc(-c4ccsc4)cc3c2)cc1	esBAF inh 63.7 (no result: ERAP1 HTS inh)
O=C(Nc1ccc2c(c1)[C@H]1C[C@H](CC(=O)N3CCc4ccccc4C3)O[C@@H](CO)[C@H]1O2)C1CCOCC1	none (no result: MITF act, Wnt bcat act)
COc1ccccc1C(=O)Nc1ccc2c(c1)C(=O)N(C)C[C@H](OC)[C@H](C)CN(C)[C@H](C)CO2	none (no result: MITF act, esBAF inh, Wnt bcat act, Cneo AK release, HIV Env fusion)
O=C(/C=C/Nc1cccc(C(F)(F)F)c1)c1ccco1	none (no result: esBAF inh, Cneo AK release)
Cc1ccc2[nH]c(=O)c(CN(CCc3ccccc3)C(c3nnnn3Cc3ccco3)C(C)C)cc2c1 (stereo unspecified)	Wnt bcat act 35.9, HIV Env fusion 72.0 (no result: esBAF inh, ERAP1 HTS inh)
Cc1nnc(NC(=O)c2ccc3ccccc3c2)s1	MITF act 91.8, Wnt bcat act 40.3 (no result: esBAF inh)
C[C@@H]1CN([C@H](C)CO)C(=O)c2cc(NS(=O)(=O)c3ccc(Cl)cc3)ccc2O[C@@H](C)CCCCO[C@@H]1CN(C)Cc1ccccc1	HIV Env fusion 65.2[16.7 µM] (no result: MITF act, Wnt bcat act)
CCCNC(=O)[C@H]1[C@H](CO)[C@H]2Cn3c(ccc(-c4ccc(OC)cc4)c3=O)[C@H]2N1CC	none (no result: MITF act, esBAF inh, Wnt bcat act, Cneo AK release, HIV Env fusion)
CCc1nc2sc3c(c2c(=O)n1N)CC(C)(C)OC3	none (no result: esBAF inh, Cneo AK release)
CC(C)CC#Cc1ccc([C@H]2[C@@H](CO)N3C(=O)CN(C(=O)Nc4ccc(F)cc4)C[C@@H]23)cc1	none (no result: MITF act, esBAF inh, Wnt bcat act, Cneo AK release, HIV Env fusion)
CC(C)NC(=O)N[C@H]1C=C[C@@H](CC(=O)NCCN2CCCC2)O[C@@H]1CO	none (no result: MITF act, Wnt bcat act)
COc1ccc2c(CC(=O)N3CCc4ccccc43)coc2c1	MITF act 111.2 (no result: esBAF inh, Wnt bcat act, ERAP1 HTS inh, HIV Env fusion)
Cc1noc(C)c1C(=O)Nc1nc2ccc(S(C)(=O)=O)cc2s1	none (no result: esBAF inh)
C[C@@H]1CN([C@H](C)CO)C(=O)Cc2cc(NC(=O)CCN3CCOCC3)ccc2O[C@@H]1CN(C)C(=O)Nc1ccc2c(c1)OCO2	none (no result: MITF act, Wnt bcat act)
COc1cccc(S(=O)(=O)N(C)C[C@@H]2Oc3cc(C4=CCCC4)ccc3S(=O)(=O)N([C@H](C)CO)C[C@H]2C)c1	none (no result: MITF act, Wnt bcat act)
Cc1ccnc2nc(C(=O)Nc3nc4ccccc4s3)nn12	Wnt bcat act 37.9
Cc1ccsc1C(=O)OCC(=O)N(C)C1CCCCC1	Wnt bcat act 48.4 (no result: HIV Env fusion)
Cc1cccc(S(=O)(=O)N[C@H]2CC[C@H](CCNC(=O)Nc3cc(F)ccc3F)O[C@@H]2CO)c1	none (no result: MITF act, Wnt bcat act)
CCOC(=O)C1CCCN(C(=O)c2ccc3oc(Cc4ccccc4)nc3c2)C1 (stereo unspecified)	esBAF inh 69.9
Cc1cccc(C(=O)OCC(=O)Nc2ccc3c(c2)OCCO3)c1	none (no result: HIV Env fusion)
COc1ccc(-c2nc(-c3ccncc3)no2)cc1	none
COCC(=O)N(C)C[C@@H]1Oc2ncc(C#CC3(O)CCCC3)cc2C(=O)N([C@@H](C)CO)C[C@H]1C	none (no result: MITF act, Wnt bcat act)
Cc1ccsc1C(=O)OCC(=O)NC1CCCC1	esBAF inh inconclusive (no result: HIV Env fusion)
C[C@@]12C(=O)N(CC3CCCO3)CC(=O)N1[C@H]1c3cc(Cl)ccc3OC[C@@H]1[C@@H]2c1ccccc1 (stereo partly specified)	HIV Env fusion 79.9
O=C(NC1CCCC1)[C@@H]1[C@@H](CO)[C@@H]2Cn3c(ccc(-c4cccnc4)c3=O)[C@@H]2N1CC1CC1	none (no result: MITF act, Wnt bcat act, HIV Env fusion)
COc1ccc(C(=O)Nc2ccc(Cl)cn2)cc1S(=O)(=O)N1CCCC1	none
COc1cccc(-n2c(SCC(=O)N3CCc4ccccc43)nnc2-c2c[nH]c3ccccc23)c1	HIV Env fusion 56.0
O=C(Nc1ccc(S(=O)(=O)N2CCCC2)cc1)c1ccc(CN2CCOCC2)cc1	HIV Env fusion 74 (no result: Wnt bcat act, ERAP1 HTS inh)
CCCN(CCC)C(=O)CSc1nc2ccccc2c(=O)n1CC1COc2ccccc2O1 (stereo unspecified)	none (no result: MITF act, Cneo AK release)
CO[C@H]1CN(C)C(=O)c2cc(NS(=O)(=O)c3ccccc3C)ccc2OC[C@@H](C)N(S(C)(=O)=O)C[C@@H]1C	none (no result: MITF act, Wnt bcat act)
COc1ccc([C@@H]2[C@@H]3C(=O)N(C(C)(C)C)C(=O)[C@@H]3[C@]3(Cc4ccc(Cl)cc4)C(=O)N(c4cccc(Br)c4)C(=O)N23)cc1	HIV Env fusion 78
Cc1cc2ncn(CCOc3ccccc3)c2cc1C	esBAF inh 83 (no result: Wnt bcat act, ERAP1 HTS inh, HIV Env fusion)
O=C1c2ccccc2C(=O)c2c1cccc2-n1nnc2ccccc21	none (no result: MITF act, esBAF inh)
O=C(Cc1ccccn1)N1CC2(C1)[C@H](c1ccccc1)[C@H](CO)N2C(=O)c1cccnc1	none (no result: MITF act, esBAF inh, Wnt bcat act, Cneo AK release, HIV Env fusion)
COc1ccccc1-c1nnc(NC(=O)CSc2nncn2C)s1	Wnt bcat act 53.7 (no result: esBAF inh, Cneo AK release)
CC(=O)Nc1ccc(NC(=O)c2cccc(-c3cc4ccccc4oc3=O)c2)cc1	esBAF inh 66
Nc1ccc(OCc2ccccc2)cc1[N+](=O)[O-]	esBAF inh 44
CC(C)NC(=O)N(C)C[C@@H]1Oc2ncc(C#CC3CCCCC3)cc2C(=O)N([C@@H](C)CO)C[C@@H]1C	none (no result: MITF act, Wnt bcat act, ERAP1 HTS inh, Cneo AK release)
O=C(CCc1ccccc1)Nc1ccc2ccccc2n1	MITF act 100.3, Wnt bcat act 55.8 (no result: esBAF inh, Cneo AK release)
Cc1noc(C)c1S(=O)(=O)Nc1ccc2c(c1)C(=O)N([C@@H](C)CO)C[C@H](C)[C@@H](CN(C)Cc1ccc3c(c1)OCO3)OCCCC[C@@H](C)O2	Cneo AK release 101.2 (no result: MITF act, Wnt bcat act)
CN(C)CC(=O)Nc1ccc2c(c1)[C@H]1C[C@H](CC(=O)N3CCN(C)CC3)O[C@@H](CO)[C@H]1O2	none (no result: MITF act, Wnt bcat act, HIV Env fusion)
O=C(NCc1ccccn1)c1ccc(Cl)s1	none (no result: HIV Env fusion)
CSc1ncc(C(=O)Nc2ccccc2F)c(-c2ccccc2)n1	none (no result: MITF act)
Cc1ccc(C(=O)CSc2nnc3ccccn23)c(C)c1	Wnt bcat act 33.1 (no result: esBAF inh)
Cc1cc(C(=O)Nc2cccc3c2O[C@H](CN(C)S(=O)(=O)c2cn(C)cn2)[C@H](C)CN([C@H](C)CO)C3=O)n(C)n1	none (no result: MITF act, Wnt bcat act, HIV Env fusion)
CC(C)NC(=S)N/N=C/c1sc(N2CCCCC2)nc1-c1cccs1	esBAF inh 66.9 (no result: Wnt bcat act)
